Source: PubChem
M5 antag: CHRM5 antagonism in calcium assay. CHO-hM5 cells, Fluo-8 calcium fluorescence, ACh EC80. inhibition, % at 3 µM. 360,000 compounds, 0.59% hits. AID 624040;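 active = inhibition above a per-plate cutoff, the mean of that plate's test compounds plus 3 SD, cut at about 27% in these data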
M4 PAM: positive allosteric modulators of human muscarinic M4 receptor. P08173. CHO-K1 hM4/Gqi5, Fluo-8 calcium fluorescence, ACh EC20; 0% = ACh EC20, 100% = maximal ACh. activation, % at 3 µM. 360,000 compounds, 0.4% hits. AID 624126;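 active = activation above its plate's cutoff, the mean activation of sample wells plus 3 SD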
Target sequence (P08173 whole entry, looked up): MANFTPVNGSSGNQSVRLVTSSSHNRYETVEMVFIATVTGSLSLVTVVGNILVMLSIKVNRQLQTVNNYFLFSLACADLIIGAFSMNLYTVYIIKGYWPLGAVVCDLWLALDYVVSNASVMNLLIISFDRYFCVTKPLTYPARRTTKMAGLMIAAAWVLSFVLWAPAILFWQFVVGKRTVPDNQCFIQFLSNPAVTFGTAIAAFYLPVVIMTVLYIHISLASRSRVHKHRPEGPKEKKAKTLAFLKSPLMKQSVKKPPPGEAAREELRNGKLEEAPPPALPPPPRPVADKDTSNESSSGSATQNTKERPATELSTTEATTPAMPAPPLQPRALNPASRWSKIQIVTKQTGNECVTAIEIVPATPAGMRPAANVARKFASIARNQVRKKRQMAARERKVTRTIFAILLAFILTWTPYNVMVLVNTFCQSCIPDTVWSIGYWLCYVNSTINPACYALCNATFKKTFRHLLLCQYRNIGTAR
CHRM5 agonist: agonists of human muscarinic M5 receptor (CHRM5); CHO-K1 hM5 cells, Fluo-8 calcium fluorescence; 0% DMSO wells, 100% maximal acetylcholine response; activation, % at 3 µM; 360,000 compounds, 0.19% hits;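 active = activation above the run's mean over test compounds plus 3 SD, cut at about 23% in these data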;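 note: signal is peak over basal fluorescence ratio across the kinetic read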
CHRM4 agonist: CHRM4 agonism in calcium assay; 360,000 compounds, 0.14% hits; P08173; CHO-K1 hM4/Gqi5, Fluo-8 calcium fluorescence; vehicle 0%, full acetylcholine response 100%; activation, % at 3 µM;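 active = activation above the run mean over all test wells plus 3 SD, cut at about 32% in these data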;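 note: peak over basal fluorescence ratio per well then scaled between controls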
CHRM4 antagonist: blocks acetylcholine activation of human M4 receptor. 360,000 compounds, 0.73% hits. P08173. AID 624125. CHO-hM4 cells, ACh EC80, Fluo-8 calcium fluorescence. inhibition, % at 3 µM;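 active = inhibition above its plate's cutoff, the mean inhibition of sample wells plus 3 SD, cut at about 27% in these data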
CHRM5 PAM: positive allosteric modulators of human muscarinic M5 receptor; CHO-K1 hM5, Fluo-8 calcium, ACh EC20 PAM; 0% = ACh EC20, 100% = ACh EC100; activation, % at 3 µM; 360,000 compounds, 0.3% hits; P08912;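 active = activation above the run cutoff, the mean activation of all test compounds plus 3 SD, cut at about 18% in these data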
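system = human M5 receptor in CHO-K1 cells | reagent = EC20 acetylcholine as agonist stimulus | compound dosing = single-point, 3 µM nominal | incubation = Fluo-8 loading 80 min at 37 °C plus 30 min room temperature | detection = Fluo-8 calcium dye fluorescence, kinetic read | benchmarks = low control EC20 acetylcholine (0%), high control EC100 acetylcholine (100%)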
Of the large screens only hits and unclear results are named; the others gave an inactive call. In the library only some 1.8% were active in any assay of this set; here they are far more common.

Cc1cccc2sc(N(CCCN(C)C)C(=O)c3ccc(Cl)s3)nc12	none
Oc1ccccc1/C=N/N1CCCCC1	M5 antag 30
Cc1ccc(C)c(Nc2nn3c(=O)c4ccc(C(=O)NCc5cccnc5)cc4nc3s2)c1	CHRM4 antagonist 31
CCCCn1c(N)c(N(CCC(C)C)C(=O)COC(=O)c2ccc3ccccc3c2)c(=O)[nH]c1=O	M4 PAM 22.7
Cc1ccccc1CN1C(=O)CN(S(C)(=O)=O)CC1(C)C(=O)NCc1ccccc1 (configuration not stated)	none
O=C1CCN(Cc2ccccc2)C(=O)N1	none
CCOC(=O)Cc1ccc(Nc2nc(NCCOC)nc3ccsc23)cc1	none
O=C([O-])c1ccccc1-[n+]1c(-c2ccccc2)cc(-c2ccccc2)cc1-c1ccccc1	CHRM4 antagonist 61
Cc1nn(CC(=O)NC(=O)c2ccccc2)c(C)c1[N+](=O)[O-]	M4 PAM 22.8
CCc1ccc(N=C2NC(=O)/C(=C/c3cc(OC)c(O)c(OC)c3)S2)cc1	CHRM5 agonist 24
CC(C)n1nnnc1SCC(=O)N1CCOCC1	CHRM4 antagonist 28
c1ccc(Nc2ncnc3sc4c(c23)CCC4)cc1	none
CSc1nc(SC(C)C(=O)O)c2c3c(sc2n1)COC(C)(C)C3 (configuration not stated)	none
CCCCn1c(N)c(N(CCC(C)C)C(=O)c2cc(Cl)nc3ccccc23)c(=O)[nH]c1=O	CHRM5 PAM 25.5
Cc1sc2ncnc(N3CCC(C(=O)Nc4ccc(Br)cc4Br)CC3)c2c1C	M4 PAM 21.6
CCOC(=O)Cn1cnc(-c2ccc([N+](=O)[O-])cc2)c1	M4 PAM 26.5
O=C(Nc1ccc(F)cc1)C(CCc1ccccc1)N1CCN(C(=O)c2ccco2)CC1 (configuration not stated)	none
Cn1c(=O)[nH]c(=O)c2c1nc(CN1CCN(c3ccccc3F)CC1)n2CCCc1ccccc1	M4 PAM 22.2
CCC(c1nnnn1-c1ccc(OC)cc1)N1CCN(C/C=C/c2ccccc2)CC1 (configuration not stated)	none
O=C(NCCC1=CCCCC1)C(=O)NCCc1ccc(Cl)cc1	none
COc1ccccc1C(CNC(=O)c1cccc(S(=O)(=O)NCc2ccccc2)c1)N(C)C (configuration not stated)	M5 antag 38.9
Cc1occc1C(=O)Nc1ccc(Br)cc1F	CHRM5 PAM 30
CN(C)CCCNc1nc2cc(-c3ccc4c(ccn4C)c3)sc2c(=O)n1C	none
Cc1noc(C)c1-c1ccc(C(=O)Nc2cccc(C(F)(F)F)c2)c2occc12	none
CCOc1cc(N2CCOCC2)c(OCC)cc1NC(=O)c1cc(-c2ccco2)nc2ccccc12	CHRM4 antagonist 28.5
CCOC(=O)C1(C)CCCN(C(=O)c2cccc(C#N)c2)C1 (configuration not stated)	none
CC(=O)Nc1ccc(-c2ccnc3c2CC(C(=O)Nc2cccc(C(C)=O)c2)O3)cc1 (configuration not stated)	none
O=S(=O)(NC1CCCC1)c1ccc(S(=O)(=O)N2CCc3ccccc32)cc1	M5 antag 29, CHRM4 antagonist 29
COc1ccc(C2=NOC(Cn3nc(C(=O)NCc4ccc(OC(F)(F)F)cc4)cc3-c3ccccc3)C2)cc1 (configuration not stated)	none
CC(C)(C)C(=O)NC(=S)NNC(=O)c1ccc(Cl)cc1Cl	M5 antag 36, CHRM5 agonist 98, CHRM4 agonist 139, CHRM4 antagonist 44
CC(=O)Nc1ccc(C(=O)OCC(=O)Nc2ccc(N3CCOCC3)cc2)cc1	none
Cc1ccccc1NCC(=O)N/N=C/c1c[nH]c2ccccc12	none
OC1(c2cccc(C(F)(F)F)c2)CCN(c2ncnc3c2[nH]c2ccc(F)cc23)CC1	M5 antag 31
O=C(O)c1cccc(N2C(=O)CSC2c2c(F)cccc2Cl)c1 (configuration not stated)	none
CC(Sc1nc(N)cc(=O)[nH]1)C(=O)N1CCOCC1 (configuration not stated)	none
Cc1cccc(C(=O)NC(=S)NNC(=O)c2ccccc2Cl)c1	CHRM5 agonist 46, CHRM4 agonist 40
COc1ccc(-n2ccnc2CN2CCN(C3CCCC3)C(CCO)C2)cc1 (configuration not stated)	none
COc1cc(C(=O)NNC(=S)NC(=O)c2ccc(Cl)cc2)cc(OC)c1OC	CHRM5 agonist 33, CHRM4 agonist 44
Cc1cc(F)ccc1S(=O)(=O)N(CC(=O)N1CCOCC1)CC(=O)N1CCOCC1	M4 PAM 25.5
CC1C(=O)N(Cc2cn(CCC3OCCCO3)nn2)CCS(=O)(=O)N1Cc1ccc(-c2ccc(F)cc2)cc1 (configuration not stated)	none
O=C(Cn1ncc2c([nH]c3ccccc32)c1=O)NCCc1ccccc1	M4 PAM 19
CC(C)c1ccc2c(c1)C(N1CCN(C)CC1)Cc1cccnc1S2 (configuration not stated)	none
NS(=O)(=O)c1ccc(Nc2nc(-c3ccc4ccccc4c3)cs2)cc1	CHRM4 antagonist 36.9
CCCNC(=O)c1nnsc1S(=O)c1ccc(Cl)cc1 (configuration not stated)	CHRM4 antagonist 43
COC(=O)c1cc(CNC(=O)Cc2ccsc2)ccc1OC	CHRM4 antagonist 98.3
CCOC(=O)CSc1ncnc2c1sc1nc(N3CCOCC3)c3c(c12)CCCC3	M4 PAM 27.7
COC(=O)C1CCN(Cc2ccc(C)cc2)CC1	none
COC(=O)[C@@]12C[C@@H](CC(=O)N3CCSCC3)C(=O)N(Cc3cccc4ccccc34)C1=CCC(C)(C)C2	none
N#Cc1nc(-c2cccs2)oc1N1CCN(Cc2ccccc2)CC1	CHRM4 antagonist 84.6
Cc1ccc(-c2ccc(=O)n(CC(=O)NCCN(CC(C)C)CC(C)C)n2)cc1	CHRM5 PAM 24
CCCCN(CC)C(=O)c1n[nH]c(=O)c2ccccc12	CHRM5 PAM 25.3
Cc1cccc(C)c1-n1nnnc1C1c2ccccc2C(=O)N1C1CC1 (configuration not stated)	none
CCC(=O)N1CCCC(C)(C(=O)Nc2ccc3oc(CC)nc3c2)C1 (configuration not stated)	none
